Assay [1] addresses Gamma-aminobutyric acid receptor subunit alpha-4/beta-3/gamma-2 (Rattus norvegicus, UniProt P18508+P28471+P63079). In words: Displacement of [3H]EBOB from rat GABA-A receptor alpha4beta3gamma2 expressed in HEK293 cell membranes after 90 mins by liquid scintillation counting analysis. The method in brief:
(§1)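 Crude membranes from HEK 293 cells transiently Ca-phosphate-transfected with rat subunit cDNAs, harvested at 48 h. Membranes (150-200 µg protein) incubated with 3 nM [3H]EBOB in 50 mM Tris/citrate pH 7.3 plus 0.2 M NaCl. Compound up to 10 µM, final DMSO 0.1%, no GABA, 90 min at 21 °C. Bound radioligand collected by GF/C filtration and counted by scintillation.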
Background: Displacement assays read how much labelled ligand stays bound in the presence of the test substance.

Assay [2] addresses T1, Gamma-aminobutyric acid receptor subunit alpha-6/beta-3 (Rattus norvegicus, UniProt P30191+P63079). In words: Displacement of [3H]EBOB from rat GABA-A receptor alpha6beta3 expressed in HEK293 cell membranes after 90 mins by liquid scintillation counting analysis. The method in brief:
as §1

In assay [3] the target is T2, Gamma-aminobutyric acid receptor subunit alpha-6/beta-3/gamma-2 (Rattus norvegicus, UniProt P18508+P30191+P63079). In words: Displacement of [3H]EBOB from rat GABA-A receptor alpha6beta3gamma2 expressed in HEK293 cell membranes after 90 mins by liquid scintillation counting analysis. The method in brief: as §1
T2 sequence (P18508 whole entry): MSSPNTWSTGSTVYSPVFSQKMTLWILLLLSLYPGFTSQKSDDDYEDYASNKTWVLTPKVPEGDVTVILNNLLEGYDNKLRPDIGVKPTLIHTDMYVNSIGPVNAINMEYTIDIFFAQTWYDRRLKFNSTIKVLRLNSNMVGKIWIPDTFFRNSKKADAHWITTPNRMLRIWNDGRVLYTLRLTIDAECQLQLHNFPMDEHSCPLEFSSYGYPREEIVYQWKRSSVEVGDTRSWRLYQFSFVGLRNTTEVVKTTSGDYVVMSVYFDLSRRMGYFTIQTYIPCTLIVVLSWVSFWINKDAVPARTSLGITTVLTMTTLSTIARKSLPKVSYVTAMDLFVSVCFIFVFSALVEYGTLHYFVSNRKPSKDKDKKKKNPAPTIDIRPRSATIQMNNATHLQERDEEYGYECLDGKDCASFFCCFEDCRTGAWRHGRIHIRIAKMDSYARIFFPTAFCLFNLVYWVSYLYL
T2 sequence (P30191 whole entry): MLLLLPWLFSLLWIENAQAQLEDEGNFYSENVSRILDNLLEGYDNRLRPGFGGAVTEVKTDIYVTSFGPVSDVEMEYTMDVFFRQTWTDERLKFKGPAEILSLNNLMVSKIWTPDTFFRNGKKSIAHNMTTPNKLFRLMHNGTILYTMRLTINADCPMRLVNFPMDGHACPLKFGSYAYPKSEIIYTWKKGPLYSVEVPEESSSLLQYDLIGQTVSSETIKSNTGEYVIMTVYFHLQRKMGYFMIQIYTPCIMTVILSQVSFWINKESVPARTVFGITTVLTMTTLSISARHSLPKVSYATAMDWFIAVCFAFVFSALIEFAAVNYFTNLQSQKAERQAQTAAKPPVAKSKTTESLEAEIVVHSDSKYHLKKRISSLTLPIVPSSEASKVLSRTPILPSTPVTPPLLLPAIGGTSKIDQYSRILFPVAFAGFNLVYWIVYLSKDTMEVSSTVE
T2 sequence (P63079 whole entry): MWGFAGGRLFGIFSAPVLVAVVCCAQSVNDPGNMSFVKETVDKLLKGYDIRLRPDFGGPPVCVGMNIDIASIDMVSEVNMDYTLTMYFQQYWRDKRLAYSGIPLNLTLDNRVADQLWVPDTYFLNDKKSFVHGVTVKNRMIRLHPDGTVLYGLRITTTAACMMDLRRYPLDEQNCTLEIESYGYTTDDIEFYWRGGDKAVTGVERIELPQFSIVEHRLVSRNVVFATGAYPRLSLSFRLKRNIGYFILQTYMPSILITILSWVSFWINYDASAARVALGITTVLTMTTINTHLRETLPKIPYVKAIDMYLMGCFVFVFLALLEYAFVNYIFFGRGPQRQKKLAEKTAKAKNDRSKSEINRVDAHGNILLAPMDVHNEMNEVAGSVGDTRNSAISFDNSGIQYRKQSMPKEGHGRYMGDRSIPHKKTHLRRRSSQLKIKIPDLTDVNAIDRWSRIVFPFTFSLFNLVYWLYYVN
In assay [4] the target is Gamma-aminobutyric acid receptor subunit alpha-6/beta-2 (Rattus norvegicus, UniProt P30191+P63138). In words: Displacement of [3H]EBOB from rat GABA-A receptor alpha6beta2 expressed in HEK293 cell membranes after 90 mins by liquid scintillation counting analysis. The method in brief:
as §1

In assay [5] the target is T3, Gamma-aminobutyric acid receptor subunit alpha-1/beta-3 (Rattus norvegicus) (UniProt P62813+P63079). In words: Displacement of [3H]EBOB from rat GABA-A receptor alpha1beta3 expressed in HEK293 cell membranes at 10 uM after 90 mins by liquid scintillation counting analysis relative to control. The method in brief: as §1
The target of assay [6] is T4, Gamma-aminobutyric acid receptor subunit alpha-1/beta-3/gamma-2 (Rattus norvegicus) (UniProt P18508+P62813+P63079). Put plainly: Displacement of [3H]EBOB from rat GABA-A receptor alpha1beta3gamma2 expressed in HEK293 cell membranes at 10 uM after 90 mins by liquid scintillation counting analysis relative to control. The method in brief: as §1
The target of assay [7] is Gamma-aminobutyric acid receptor subunit alpha-6/beta-2/delta (Rattus norvegicus) (UniProt P18506+P30191+P63138). In words: Displacement of [3H]EBOB from rat GABA-A receptor alpha6beta2delta expressed in HEK293 cell membranes up to 10 uM after 90 mins by liquid scintillation counting analysis relative to control. The method in brief:
as §1

Another assay is filed under the species Rattus norvegicus. Put plainly: Selectivity ratio of IC50 for rat GABA-A receptor alpha6beta3gamma2 expressed in HEK293 cells to IC50 for rat GABA-A receptor alpha6beta3delta expressed in HEK293 cells. It counts as cell-based.
Assay [8] addresses Gamma-aminobutyric acid receptor subunit alpha-1/beta-3/gamma-2 (Rattus norvegicus, UniProt P18508+P62813+P63079). In words: Modulation of rat […] GABA-A receptor alpha1beta3gamma2 expressed in HEK293 cells in presence of GABA by patch-clamp assay. In kind it is cell-based. The method in brief: (§2)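 Rat GABA-A subunits were transiently co-transfected with eGFP into HEK293 cells on coverslips. Fluorescent cells were recorded by whole-cell patch clamp 48 h later; bath pH 7.4, KCl/KOH pipette pH 7.2. Compound was applied at increasing concentrations up to 10 µM with the receptor-specific GABA EC20. Peak currents were fitted logistically for EC50, Hill and % modulation, as mean ± S.E.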
In general terms: Patch clamp records ionic current or voltage across a cell membrane.

For assay [9], the target named is T1, Gamma-aminobutyric acid receptor subunit alpha-6/beta-3. Put plainly: Modulation of rat […] GABA-A receptor alpha6beta3 expressed in HEK293 cells in presence of GABA by patch-clamp assay. It counts as cell-based. The method in brief:
as §2

Assay [10] deals with T2, Gamma-aminobutyric acid receptor subunit alpha-6/beta-3/gamma-2. Put plainly: Modulation of rat […] GABA-A receptor alpha6beta3gamma2 expressed in HEK293 cells in presence of GABA by patch-clamp assay. It counts as cell-based. The method in brief:
as §2

Assay [11] has as its target Gamma-aminobutyric acid receptor subunit alpha-1/beta-3/delta (Rattus norvegicus) (UniProt P18506+P62813+P63079). Put plainly: Modulation of rat […] GABA-A receptor alpha1beta3delta expressed in HEK293 cells up to 10 uM in presence of GABA by patch-clamp assay relative to control. In kind it is cell-based. The method in brief: as §2
For assay [12], the target named is Gamma-aminobutyric acid receptor subunit alpha-4/beta-3/delta (Rattus norvegicus) (UniProt P18506+P28471+P63079). Put plainly: Modulation of rat […] GABA-A receptor alpha4beta3delta expressed in HEK293 cells up to 10 uM in presence of GABA by patch-clamp assay relative to control. It counts as cell-based. The method in brief:
as §2

Assay [13] has as its target T3, Gamma-aminobutyric acid receptor subunit alpha-1/beta-3 (Rattus norvegicus). In words: Agonist activity at rat […] GABA-A receptor alpha1beta3 expressed in HEK293 cells assessed as ratio of I0 to GABA Imax at 10 uM in absence of GABA by patch-clamp assay. It counts as cell-based. The method in brief:
(§3)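 Whole-cell patch clamp on single fluorescent HEK 293 cells 48 h after transient co-transfection with rat subunit cDNAs plus eGFP. Extracellular solution 135 mM NaCl, 5.3 mM KCl, 2 mM CaCl2, 2 mM MgSO4, 10 mM HEPES pH 7.4, perfused 3 mL/min. Compound at 10 µM without GABA. Current expressed relative to 1 mM GABA at the same receptor (I0/Imax GABA), mean ± S.D. of n experiments.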

The target in assay [14] is T4, Gamma-aminobutyric acid receptor subunit alpha-1/beta-3/gamma-2 (Rattus norvegicus). In words: Agonist activity at rat […] GABA-A receptor alpha1beta3gamma2 expressed in HEK293 cells assessed as ratio of I0 to GABA Imax at 10 uM in absence of GABA by patch-clamp assay. In kind it is cell-based. The method in brief: as §3
Assay [15] deals with Gamma-aminobutyric acid receptor subunit alpha-6/beta-3 (Rattus norvegicus) (UniProt P30191+P63079). Put plainly: (§4) Displacement of [3H]EBOB from rat GABA-A receptor alpha6beta3 expressed in HEK293 cell membranes after 90 mins in presence of GABA by liquid scintillation counting analysis.
Assay [16] has as its target T1, Gamma-aminobutyric acid receptor subunit alpha-6/beta-3. The description is as §4.
Assay [17] has as its target Gamma-aminobutyric acid receptor subunit alpha-6/beta-3/gamma-2 (Rattus norvegicus) (UniProt P18508+P30191+P63079). In words: (§5) Displacement of [3H]EBOB from rat GABA-A receptor alpha6beta3gamma2 expressed in HEK293 cell membranes after 90 mins in presence of GABA by liquid scintillation counting analysis.
Assay [18] deals with T2, Gamma-aminobutyric acid receptor subunit alpha-6/beta-3/gamma-2. Described as §5.
For assay [19], the target named is Gamma-aminobutyric acid receptor subunit alpha-6/beta-3/delta (Rattus norvegicus) (UniProt P18506+P30191+P63079). In words: (§6) Displacement of [3H]EBOB from rat GABA-A receptor alpha6beta3delta expressed in HEK293 cell membranes after 90 mins in presence of GABA by liquid scintillation counting analysis.
Assay [20] deals with Gamma-aminobutyric acid receptor subunit alpha-6/beta-3/delta (Rattus norvegicus, UniProt P18506+P30191+P63079). Described as §6.
Gamma-aminobutyric acid receptor subunit alpha-6/beta-3/delta, sequence (P18506 whole entry): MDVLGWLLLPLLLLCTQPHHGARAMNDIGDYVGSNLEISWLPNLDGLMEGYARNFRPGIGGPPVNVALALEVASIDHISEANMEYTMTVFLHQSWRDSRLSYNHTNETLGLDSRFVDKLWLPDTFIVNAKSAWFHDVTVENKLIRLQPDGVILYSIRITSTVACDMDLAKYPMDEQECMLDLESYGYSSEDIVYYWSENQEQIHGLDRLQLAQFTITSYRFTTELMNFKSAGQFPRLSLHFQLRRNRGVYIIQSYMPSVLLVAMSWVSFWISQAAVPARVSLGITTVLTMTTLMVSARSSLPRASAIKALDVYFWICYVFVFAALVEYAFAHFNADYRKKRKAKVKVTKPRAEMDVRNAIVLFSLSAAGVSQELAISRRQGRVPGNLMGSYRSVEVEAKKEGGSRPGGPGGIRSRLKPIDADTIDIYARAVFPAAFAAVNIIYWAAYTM
Gamma-aminobutyric acid receptor subunit alpha-6/beta-3/delta, sequence (P30191 whole entry): as the sequence (P30191 whole entry) above
Gamma-aminobutyric acid receptor subunit alpha-6/beta-3/delta, sequence (P63079 whole entry): as the sequence (P63079 whole entry) above

T1 sequence (P30191 whole entry): as the sequence (P30191 whole entry) above
T1 sequence (P63079 whole entry): as the sequence (P63079 whole entry) above
Gamma-aminobutyric acid receptor subunit alpha-4/beta-3/gamma-2, sequence (P18508 whole entry): as the sequence (P18508 whole entry) above
Gamma-aminobutyric acid receptor subunit alpha-4/beta-3/gamma-2, sequence (P28471 whole entry): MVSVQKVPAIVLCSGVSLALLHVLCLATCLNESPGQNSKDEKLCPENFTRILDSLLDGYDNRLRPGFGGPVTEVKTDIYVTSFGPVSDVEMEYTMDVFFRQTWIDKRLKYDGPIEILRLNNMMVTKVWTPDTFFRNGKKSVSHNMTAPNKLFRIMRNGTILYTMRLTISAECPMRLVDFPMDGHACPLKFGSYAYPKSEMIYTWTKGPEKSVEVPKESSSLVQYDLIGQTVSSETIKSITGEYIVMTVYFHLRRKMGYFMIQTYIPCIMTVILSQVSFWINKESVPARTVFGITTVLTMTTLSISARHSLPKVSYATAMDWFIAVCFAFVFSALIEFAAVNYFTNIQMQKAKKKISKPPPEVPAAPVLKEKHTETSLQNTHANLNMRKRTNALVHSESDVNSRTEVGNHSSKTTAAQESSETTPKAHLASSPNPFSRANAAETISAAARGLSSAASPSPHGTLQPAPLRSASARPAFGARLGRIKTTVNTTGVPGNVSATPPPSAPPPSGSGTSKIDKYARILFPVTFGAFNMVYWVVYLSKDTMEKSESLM
Gamma-aminobutyric acid receptor subunit alpha-4/beta-3/gamma-2, sequence (P63079 whole entry): as the sequence (P63079 whole entry) above
Gamma-aminobutyric acid receptor subunit alpha-1/beta-3/gamma-2, sequence (P18508 whole entry): as the sequence (P18508 whole entry) above
Gamma-aminobutyric acid receptor subunit alpha-1/beta-3/gamma-2, sequence (P62813 whole entry): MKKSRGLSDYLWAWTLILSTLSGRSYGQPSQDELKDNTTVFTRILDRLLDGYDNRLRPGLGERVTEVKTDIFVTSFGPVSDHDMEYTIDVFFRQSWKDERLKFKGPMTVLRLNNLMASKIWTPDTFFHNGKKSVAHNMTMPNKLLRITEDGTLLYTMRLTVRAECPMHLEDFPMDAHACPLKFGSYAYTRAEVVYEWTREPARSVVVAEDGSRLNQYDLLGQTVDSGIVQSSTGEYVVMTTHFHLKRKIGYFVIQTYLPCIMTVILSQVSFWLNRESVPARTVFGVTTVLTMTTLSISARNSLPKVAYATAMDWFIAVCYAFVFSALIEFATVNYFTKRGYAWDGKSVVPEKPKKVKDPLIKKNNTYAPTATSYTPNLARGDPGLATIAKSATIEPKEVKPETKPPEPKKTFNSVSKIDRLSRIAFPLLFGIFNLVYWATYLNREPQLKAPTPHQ
Gamma-aminobutyric acid receptor subunit alpha-1/beta-3/gamma-2, sequence (P63079 whole entry): as the sequence (P63079 whole entry) above
Gamma-aminobutyric acid receptor subunit alpha-6/beta-2, sequence (P30191 whole entry): as the sequence (P30191 whole entry) above
Gamma-aminobutyric acid receptor subunit alpha-6/beta-2, sequence (P63138 whole entry): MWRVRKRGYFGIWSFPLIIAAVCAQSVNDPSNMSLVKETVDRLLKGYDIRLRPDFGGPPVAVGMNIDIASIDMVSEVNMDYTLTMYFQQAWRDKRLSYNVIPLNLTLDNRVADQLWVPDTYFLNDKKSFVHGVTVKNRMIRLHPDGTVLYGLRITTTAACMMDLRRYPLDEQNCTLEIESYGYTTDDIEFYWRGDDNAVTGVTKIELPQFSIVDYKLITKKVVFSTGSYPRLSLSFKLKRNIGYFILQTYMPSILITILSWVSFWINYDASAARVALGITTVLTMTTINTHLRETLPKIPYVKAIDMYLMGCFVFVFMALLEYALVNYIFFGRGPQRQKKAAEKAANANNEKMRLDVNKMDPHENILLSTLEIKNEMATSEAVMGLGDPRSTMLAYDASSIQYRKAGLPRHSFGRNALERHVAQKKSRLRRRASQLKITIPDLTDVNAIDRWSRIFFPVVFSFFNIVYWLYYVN

With `O=C(Nc1c(-c2cccs2)nc2c(Br)cc(Br)cn12)c1ccc(Cl)cc1`, the IC50 – broadly, the midpoint of a concentration-inhibition curve – amounted to 3.29 µM in [1]; 0.79 µM in assay [2]; 0.93 µM in assay [3]; 0.63 µM in assay [4]; 0.96 µM in assay [16]; 1.09 µM in assay [18]. In [20], the IC50 is 0.37 µM. Besides, the Imax in [5] was found to be 25%; in assay [6], 13%; in assay [7], 82%; in [15], 96%; in [17], 93%; in assay [19], 88%. For the same compound, the Ratio IC50 in the assay filed under Rattus norvegicus came to 3. The values for the half-maximal effective concentration (EC50) in assay [8], in [9] and in assay [10] were 2.01 µM, 0.17 µM and 0.87 µM, respectively. The Activity in assay [11] is 201%; in [12] it was 297%. Moreover, the results for the Ratio in [13] and in assay [14] were 0.074 and 0.058, respectively.

Values taken from ChEMBL document CHEMBL4190374, “Structure-Function Evaluation of Imidazopyridine Derivatives Selective for δ-Subunit-Containing γ-Aminobutyric Acid Type A (GABAA) Receptors” (J Med Chem, 2018).
